From PubChem
pPAFAH inh = pPAFAH (human) enzyme inhibition; actives 1.5% (n = 330,000); recombinant pPAFAH, FP-rhodamine probe fluorescence polarization; inhibition, % at 3.39 µM;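 active = inhibition above the mean inhibition across the screen plus 3 SD, cut at about 25% in these data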;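 also: inhibitors block binding of the rhodamine activity-based probe so polarization drops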
Target sequence (Q13093 whole entry, looked up): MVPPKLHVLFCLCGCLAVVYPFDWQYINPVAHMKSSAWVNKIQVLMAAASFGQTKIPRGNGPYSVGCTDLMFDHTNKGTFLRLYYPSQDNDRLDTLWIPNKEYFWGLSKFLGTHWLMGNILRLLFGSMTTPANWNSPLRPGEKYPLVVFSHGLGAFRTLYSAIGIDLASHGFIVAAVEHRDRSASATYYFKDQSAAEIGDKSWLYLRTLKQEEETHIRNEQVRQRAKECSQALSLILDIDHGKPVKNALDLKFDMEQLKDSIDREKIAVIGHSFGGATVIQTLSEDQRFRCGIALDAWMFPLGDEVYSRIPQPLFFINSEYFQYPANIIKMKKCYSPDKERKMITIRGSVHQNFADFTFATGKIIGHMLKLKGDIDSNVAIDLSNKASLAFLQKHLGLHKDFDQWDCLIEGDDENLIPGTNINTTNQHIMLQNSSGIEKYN
ASAP1 inh = blocks human ASAP1-stimulated Arf1 GTP hydrolysis; Q9ULH1; GDP FP detection; inhibition, % at 16.5 µM; actives 0.19% (n = 360,000); AID 624377; in the data active = inhibition above about 25%
PAFAH1B3 inh = inhibitors of human PAFAH1B3 | AID 492972 | recombinant PAFAH1B3, FP-rhodamine probe, fluorescence polarization | inhibition, % at 3.39 µM | actives 0.28% (n = 340,000) | Q15102;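 active = inhibition above the screen-wide average of all tested compounds plus 3 SD, cut at about 25% in these data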
Target sequence (Q15102 whole entry, looked up): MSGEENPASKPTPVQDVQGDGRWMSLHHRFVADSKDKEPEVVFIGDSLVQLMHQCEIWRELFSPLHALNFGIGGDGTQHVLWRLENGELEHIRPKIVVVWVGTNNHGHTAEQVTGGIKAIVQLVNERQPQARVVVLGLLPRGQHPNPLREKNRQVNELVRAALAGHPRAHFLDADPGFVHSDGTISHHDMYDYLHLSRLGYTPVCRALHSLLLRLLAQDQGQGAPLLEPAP
ARFGAP1 inhibitor = rat ARFGAP1 inhibition; inhibition, % at 16.5 µM; Arfgap1-stimulated ARF1 GTP hydrolysis, GDP FP detection; actives 0.26% (n = 360,000); Q62848;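 active = inhibition above a per-plate limit, mean inhibition of low control wells plus 3 SD, cut at about 25% in these data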
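system = rat Arfgap1 catalytic domain, aa 1-136 | technique = FP, GDP Alexa 633 tracer displaced from anti-GDP antibody, 620/688 nm | compound = one concentration, 16.5 µM, DMSO 1.26% | medium = HEPES-based buffer, pH 7.5 | timing = compound-enzyme preincubation 20 min, reaction 120 min, detection 60 min, 25 °C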
PAFAH2 inh = inhibitors of human PAFAH2. inhibition, % at 3.39 µM. AID 492956. actives 0.99% (n = 340,000). recombinant PAFAH2, FP-rhodamine activity probe, fluorescence polarization;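 active = inhibition above the mean over all tested compounds plus 3 SD, cut at about 30% in these data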;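 also: inhibitors block probe labeling of enzyme so polarization drops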
PAFAH1B2 FP inh = inhibitors of human PAFAH1B2; recombinant PAFAH1B2, FP-rhodamine activity probe, fluorescence polarization; inhibition, % at 3.39 µM; actives 1.2% (n = 340,000); AID 492953;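 active = inhibition above the mean of all tested compounds plus 3 SD, cut at about 24% in these data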
PAFAH2 FP conf = PAFAH2 (human) inhibition, confirmed; shares compounds with PAFAH2 inh; inhibition, % at 3.39 µM; recombinant PAFAH2, FP-rhodamine activity probe, fluorescence polarization; actives 65% (n = 2,300);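 active = mean inhibition over three repeats above a set limit taken from the earlier primary screen, cut at about 30% in these data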;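 also: inhibitor blocks binding of rhodamine activity probe so polarization falls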
PAFAH1B3 conf FP = confirmation of human PAFAH1B3 inhibitors; shares compounds with PAFAH1B3 inh; recombinant PAFAH1B3, FP-Rh activity-based probe, fluorescence polarization; inhibition, % at 3.39 µM; actives 30% (n = 390); AID 493032;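 active = average inhibition over triplicate runs above the hit cutoff set in the earlier primary screen, cut at about 25% in these data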
ASAP1 inh confirm = ASAP1 inhibition confirmed; shares compounds with ASAP1 inh; ASAP1-stimulated Arf1 GTPase, GDP fluorescence polarization; inhibition, % at 16.5 µM; actives 37% (n = 620); AID 624431;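 active = mean inhibition over triplicates exceeds the hit threshold derived for the earlier primary screening run, cut at about 25% in these data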
ARFGAP1 inh conf = rat ARFGAP1 inhibition, confirmed; inhibition, % at 16.5 µM; ARFGAP1-stimulated ARF1 GTP hydrolysis, GDP tracer FP; actives 30% (n = 890); shares compounds with ARFGAP1 inhibitor;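 active = average inhibition over triplicates above the hit cutoff set in the earlier primary screen, cut at about 25% in these data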
Large screens that a line does not name were inactive (follow-up assays come after a bar, where shown). Compounds with a hit are over-represented: about 2.7% of the library has one in this group of screens.

COP(=O)(OC)C(NC(C)=O)C(Cl)(Cl)Cl (centres undefined)	ASAP1 inh 26 | ASAP1 inh confirm inactive
CC(C)OC(=O)C1C(c2ccc(I)cc2)CC2CCC1N2C (centres undefined)	none (no result: pPAFAH inh, PAFAH1B3 inh, PAFAH2 inh, PAFAH1B2 FP inh)
C=CCN1C(=O)/C(=C/c2cc(C)n(-c3cccnc3)c2C)C(=O)NC1=S	PAFAH2 inh 31 | PAFAH2 FP conf inactive
COc1ccc(C(O)P(=O)(Oc2ccccc2)Oc2ccccc2)cc1 (centres undefined)	PAFAH2 inh 33 | PAFAH2 FP conf inactive
Cn1cc(C(=O)OCC(=O)NC2(C#N)CCCC2)c2ccccc21	PAFAH2 inh 65 | PAFAH2 FP conf 49
Cc1cc(OCC(=O)N2C[C@H]3C[C@@H](C2)c2cccc(=O)n2C3)c2c(C)cc(=O)oc2c1	PAFAH2 inh 38 | PAFAH2 FP conf inactive
Cn1cc(C(=O)OCC(=O)N2CCCCC2)c2ccccc21	none
O=P(Oc1ccccc1)(Oc1ccccc1)C(O)c1ccc(Cl)cc1 (centres undefined)	none
CCSc1nnc([C@@H](N)Cc2ccccc2)o1	none
COC1CC2C=C(C)C=CC=CC(=O)NC(c3ccccc3)CC=CCCC(O)CC(=O)C2=C1O (centres undefined)	none (no result: pPAFAH inh, PAFAH1B3 inh, PAFAH2 inh, PAFAH1B2 FP inh)
CCSc1nnc(C(N)Cc2ccccc2)o1 (centres undefined)	ASAP1 inh 29 | ASAP1 inh confirm inactive
Cc1ccccc1-n1c(O)c(/C=N/NC(=O)c2ccccc2O)c(=O)[nH]c1=S	none
Cc1ccc(/C=C2\C(=O)NC(=O)N(Cc3ccccc3Cl)C2=O)o1	ASAP1 inh 28 | ASAP1 inh confirm inactive
Nc1c(C(=O)NC2CCCC2)c2nc3ccccc3nc2n1CC1CCCO1 (centres undefined)	PAFAH1B3 inh 26 | PAFAH1B3 conf FP inactive
Cc1cc(C(=O)OCC(=O)Nc2cccc(F)c2)c(C)n1C1CC1	PAFAH2 inh 65 | PAFAH2 FP conf 51
CN1CC[C@@]2(C)c3cc(O)ccc3N(C)C2O1 (some centres undefined)	none (no result: ASAP1 inh, ARFGAP1 inhibitor)
COc1ccc(C(=O)NC(=S)N2C[C@H]3C[C@H](C2)c2cccc(=O)n2C3)cc1	ARFGAP1 inhibitor 34 | ARFGAP1 inh conf inactive
CC(C)(C)n1cccc1/C=C1\C(=O)NC(=O)N(c2ccccc2)C1=O	PAFAH2 inh 50 | PAFAH2 FP conf 44
COC(=O)C1CC(OC(C)=O)C(=O)[C@H]2C1(C)CC[C@H]1C(=O)OC(c3ccoc3)CC12C (some centres undefined)	none (no result: pPAFAH inh, PAFAH1B3 inh, PAFAH2 inh, PAFAH1B2 FP inh)
Cc1ccc2c(c1)=C/C(=C\c1c(O)[nH]c(=S)[nH]c1=O)C(=O)N=2	none (no result: ASAP1 inh, PAFAH1B3 inh, ARFGAP1 inhibitor, PAFAH2 inh, PAFAH1B2 FP inh)
C/C(=N\NC(=O)c1ccccc1Cl)c1c(O)n(C2CCCCC2)c(=O)[nH]c1=O	none
CCOC1=C(N2CC2)C(=O)C(OCC)=C(N2CC2)C1=O	none (no result: pPAFAH inh)
O=C1NCN(c2ccccc2)C12CCN(C(c1nnnn1C1CCCC1)C1CC1)CC2 (centres undefined)	none (no result: pPAFAH inh, PAFAH1B3 inh, PAFAH2 inh, PAFAH1B2 FP inh)
Cc1cc(C=C2C(=O)NC(=S)NC2=O)c(C)n1C1CCCC1	PAFAH2 inh 34 | PAFAH2 FP conf inactive
CN(c1ccc(OCC(=O)N2CCN(C/C=C/c3ccccc3)CC2)cc1)S(=O)(=O)c1cccs1	ARFGAP1 inhibitor 27 | ARFGAP1 inh conf inactive
O=C(N/N=C/c1c(O)n(Cc2ccccc2)c(=O)[nH]c1=O)c1ccncc1	none (no result: PAFAH1B3 inh, PAFAH2 inh, PAFAH1B2 FP inh)
Cc1ccc(N2C(=O)NC(=O)/C(=C\c3ccoc3)C2=O)cc1	none
Cn1cc(/C=C2\C(=O)NC(=O)N(c3ccccc3)C2=O)c2ccccc21	PAFAH2 inh 39 | PAFAH2 FP conf 36
Cc1cccc(-n2c(O)c(/C=N/Nc3nc4c(c(=O)n(C)c(=O)n4C)n3C)c(=O)[nH]c2=S)c1	none
CCOP(=O)(OCC)C(NC(=O)CC(C)C)C(Cl)(Cl)Cl (centres undefined)	none
CCCCCn1c(NC(=O)c2ccco2)c(C(=O)OCC)c2nc3ccccc3nc21	PAFAH1B3 inh 55 (no result: ASAP1 inh, ARFGAP1 inhibitor) | PAFAH1B3 conf FP 50
O=C1NC(=O)C(CCc2ccncc2)(c2ccccc2)C(=O)N1	none
CN(C)C(=O)Oc1c(Cl)cc(Cl)c2cccnc12	none
CN1CC[C@@]2(C)c3cc(O)ccc3N(C)[C@@H]12	PAFAH1B3 inh 40 (no result: pPAFAH inh) | PAFAH1B3 conf FP inactive
OC12Oc3ccccc3C=C1N1CCC2CC1 (centres undefined)	ARFGAP1 inhibitor 25 | ARFGAP1 inh conf inactive
COc1cc2c(cc1OC)-c1c(OC)c(OC)cc3c1[C@H](C2)N(C)CC3	PAFAH1B3 inh 34 | PAFAH1B3 conf FP inactive
CN1CC=C(/C=C/c2ccc(-c3ccccc3)cc2)CC1	none (no result: ASAP1 inh, PAFAH1B3 inh, ARFGAP1 inhibitor, PAFAH2 inh, PAFAH1B2 FP inh)
O=[N+]([O-])c1ccccc1Cl	none
Cc1ccccc1-n1c(O)c(/C=N/Nc2nc3c(c(=O)n(C)c(=O)n3C)n2C)c(=O)[nH]c1=S	ARFGAP1 inhibitor 26 | ARFGAP1 inh conf inactive
O=C(COc1ccccc1F)N1CCN(CCN2C(=O)c3cccc4cccc(c34)C2=O)CC1	PAFAH1B3 inh 28 | PAFAH1B3 conf FP inactive
CS(=O)(=O)N1Cc2ccccc2-n2nncc2C1	none (no result: pPAFAH inh)
Cc1cc(C(=O)OCC(=O)Nc2ccc(F)cc2)c(C)n1C1CC1	PAFAH2 inh 43 | PAFAH2 FP conf inactive
CCOC(=O)c1c(NS(=O)(=O)c2ccccc2)n(CCCOC)c2nc3ccccc3nc12	PAFAH1B3 inh 27, ARFGAP1 inhibitor 34 | PAFAH1B3 conf FP inactive | ARFGAP1 inh conf inactive
Nc1nc(SCCC(F)=C(F)F)n[nH]1	none
COc1ccccc1NC(=O)COC(=O)c1cc(C)n(C2CC2)c1C	none
c1cncc(C2Nc3cccc4cccc(c34)N2)c1	PAFAH1B3 inh 36 | PAFAH1B3 conf FP inactive
COCCNC(=O)N1[C@H]2CC[C@@H]1C(C(=O)OC)=C(c1ccc(-c3ccccc3)c(F)c1)C2	none
Cc1ccccc1-n1c(C)cc(/C=C2/C(=O)NC(=O)N(Cc3ccco3)C2=O)c1C	PAFAH2 inh 42 | PAFAH2 FP conf 46
Clc1ccc(C(c2ccc(Cl)cc2)n2cc[n+](CC(OCc3ccc(Cl)cc3Cl)c3ccc(Cl)cc3Cl)c2)cc1 (centres undefined)	ARFGAP1 inhibitor 28 | ARFGAP1 inh conf 81
O=C(O)CC1OCC=C2CN3CCC45C6=CC(=O)C(=O)C([N+](=O)[O-])=C6NC4C1C2CC35 (centres undefined)	PAFAH1B3 inh 72 (no result: ASAP1 inh, ARFGAP1 inhibitor) | PAFAH1B3 conf FP inactive
COc1cccc(C)c1NC1=NCCO1	none (no result: pPAFAH inh, PAFAH1B3 inh, PAFAH2 inh, PAFAH1B2 FP inh)
C/C(=N\NC(=O)c1ccncc1)c1c(O)n(Cc2ccccc2)c(=O)[nH]c1=O	none
Cn1cc(C(=O)OCC(=O)NC2(C#N)CCCCC2)c2ccccc21	PAFAH2 inh 81 (no result: pPAFAH inh) | PAFAH2 FP conf 81
